Assay results from PubChem BioAssay.
Calls of active or inactive are those of the source.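 How the source made its calls, unless noted: active means visually confirmed hit in the image check and inhibition above 20%; inconclusive means visually confirmed hit but inhibition not above 20%; inactive means no visual hit in the image check.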

Assays:
[1] = inhibitors of TNFa-induced NFkB p65 translocation, primary screen, imaging, HUVEC, MLSMR starter and 10KST1 sets (AID 438;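 active means inhibition above 20% together with a positive visual image hit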;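 further: compound added about 3h40 before a 20 min TNFalpha stimulation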;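 on inhibition: signal is the nuclear over cytoplasmic p65 intensity ratio per well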); details: HUVEC TNFa-induced p65 nuclear translocation; cell count: measured here: nuclei count (cytotoxicity indicator), at 2.08 µM; inhibition: at 2 µM, stronger effect = higher value, 0% TNFa-plus-vehicle, 100% no-TNFa wells
[2] = inhibitors of mutant huntingtin aggregation, primary screen, imaging, exon1htt(103Q)mCFP cells, high-content imaging (AID 483;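 active means visual image review flags a hit and inhibition of aggregation exceeds 20%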;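 further: compound exposure lasted 3 days before fixation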;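 on nuclei count: percent of the per-plate median nuclei count of sample wells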); details: exon1htt(103Q)mCFP cell line, aggregate imaging, at 2 µM; inhibition of aggregation: stronger effect = higher value; nuclei count: measured here: cell count, toxicity
[3] = inhibitors of E-selectin induction by TNFa, primary screen, imaging, HUVEC, immunofluorescence, MLSMR starter and 10KST1 sets (AID 487); details: HUVEC TNFalpha-induced E-selectin immunofluorescence imaging, at 2 µM; inhibition: stronger effect = higher value; nuclei count: measured here: cell number, toxicity;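 on inhibition: signal is fraction of cell area covered by stained E-selectin grains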;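 on nuclei count: 100% = median nuclei count of all wells on the same plate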
[4] = target: Voltage-gated potassium channel subunit beta-2 (Rattus norvegicus) (UniProt P62483); assay: KvBeta enzyme negative modulators, primary screen, biochemical, NADPH fluorescence (AID 622;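 active means fluorescence slope higher than the sample average by over 3 SD, cut at about -0.22 in these data, passing the limit was not always enough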;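 further: slope of raw intensity against log time taken from 70 to 1610 s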); details: recombinant KvBeta, 4-cyanobenzaldehyde reduction, at 10 µM, stronger effect = higher value
[5] = target: Voltage-gated potassium channel subunit beta-2 (Rattus norvegicus) (UniProt P62483); assay: KvBeta positive modulators, primary screen, biochemical, NADPH fluorescence (AID 623;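 active means NADPH fluorescence slope more negative than the mean of all samples by about 3 SD, 99.7% confidence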;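 further: fluorescence intensity change per second fitted from 20 to 320 s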); details: Recombinant KvBeta, NADPH fluorescence decrease slope, 10 min; at 10 µM; stronger effect = lower value
[6] = target: Muscarinic acetylcholine receptor M4 (Homo sapiens) (UniProt P08173); assay: compounds altering M4/GIRK thallium flux, either direction, primary screen, M4 allosteric agonist project, cell-based, HEK293 M4/GIRK, BTC-AM (AID 625;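 active means fluorescence slope after compound addition differing from the mean of all tested samples at 99.7% confidence, mostly higher but some lower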;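 further: thallium influx through GIRK channels coupled to M4 in HEK293 cells with BTC-AM dye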); details: at 10 µM, actives lie on both sides
Procedure, shortened: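 System: HEK293 cells with M4 receptor and GIRK channels | Incubation: Cells overnight at 37 °C, BTC-AM loading 1 h, reads 2 min total | Technique: Kinetic BTC-AM fluorescence sampled at 1 Hz, 10 s pre-addition baseline | Measure: Post-addition slope, 15–24 s, of baseline-normalized fluorescence | Control set: Carbachol positive, DMSO negative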

[7] = inhibitors of Sendai virus-induced IRF3 signaling, primary screen, TLR/RLR signaling modifier project, cell-based, Sendai virus stimulus, luciferase, 10K MLSCN set (AID 602276;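 active means inhibition at or above 50% at 10 µM; inactive means inhibition below 50%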;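 further: firefly luciferase from ISG56 promoter only with Renilla not read in this screen; 0% = Sendai virus plus DMSO and 100% = medium plus DMSO without virus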); details: HEK293 RL24 IRF3 luciferase reporter, at 10 µM, stronger effect = higher value
[8] = inhibitors of poly I:C-induced TLR3 signaling, primary screen, cell-based, poly I:C stimulus, luciferase, 10K MLSCN set (AID 602277;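 active means inhibition of the reporter signal at or above 50%; inactive means inhibition below 50%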); details: HEK293-TLR3 RL24 IRF3 luciferase reporter, at 10 µM, stronger effect = higher value

Sequence of Muscarinic acetylcholine receptor M4 (Homo sapiens) (P08173 whole entry, looked up): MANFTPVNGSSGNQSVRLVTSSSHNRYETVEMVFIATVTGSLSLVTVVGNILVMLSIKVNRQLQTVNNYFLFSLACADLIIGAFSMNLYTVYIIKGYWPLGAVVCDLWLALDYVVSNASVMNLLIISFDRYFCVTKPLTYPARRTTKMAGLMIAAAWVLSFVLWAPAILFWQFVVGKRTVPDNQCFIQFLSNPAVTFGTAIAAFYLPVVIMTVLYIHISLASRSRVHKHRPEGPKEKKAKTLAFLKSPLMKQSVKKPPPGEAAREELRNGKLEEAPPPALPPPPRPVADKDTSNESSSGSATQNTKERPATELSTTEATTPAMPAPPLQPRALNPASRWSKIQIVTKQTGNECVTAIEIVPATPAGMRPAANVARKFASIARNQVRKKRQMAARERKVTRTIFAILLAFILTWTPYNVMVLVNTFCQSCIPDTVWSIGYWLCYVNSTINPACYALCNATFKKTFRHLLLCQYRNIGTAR
Sequence of Voltage-gated potassium channel subunit beta-2 (Rattus norvegicus) (P62483 whole entry, looked up): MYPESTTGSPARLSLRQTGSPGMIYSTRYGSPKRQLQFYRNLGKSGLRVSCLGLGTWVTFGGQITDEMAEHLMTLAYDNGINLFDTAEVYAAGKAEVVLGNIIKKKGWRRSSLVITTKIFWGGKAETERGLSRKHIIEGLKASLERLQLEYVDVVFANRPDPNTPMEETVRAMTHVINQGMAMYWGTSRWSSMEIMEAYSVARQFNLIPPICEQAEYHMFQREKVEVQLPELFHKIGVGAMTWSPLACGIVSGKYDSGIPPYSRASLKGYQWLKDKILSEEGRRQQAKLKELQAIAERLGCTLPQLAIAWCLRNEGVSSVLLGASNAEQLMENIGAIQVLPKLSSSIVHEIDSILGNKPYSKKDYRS

Structure (SMILES) | cell count [1] | inhibition [1] | inhibition of aggregation [2] | nuclei count [2] | inhibition [3] | nuclei count [3] | fluorescence slope [4] | NADPH fluorescence slope [5] | fluorescence slope [6] | inhibition [7] | inhibition [8]
CCOc1ccc2ccccc2c1/C=N/n1cncn1 | 416 | 3.4% (inactive) | 9.7% (inactive) | 97.3% | -92.4% (inactive) | 120% | -0.605 (inactive) | -4.9e-05 (inactive) | 0.0038 (inactive) | 11.7% (inactive) | -8.9% (inactive)
O=C(N1CCOCC1)N1CCC(NC(=O)C23CC4CC(CC(C4)C2)C3)CC1 | 363 | 9.1% (inactive) | -0.3% (inactive) | 99% | -15.5% (inactive) | 81.8% | -0.55 (inactive) | -4e-05 (inactive) | 0.00404 (inactive) | 15.6% (inactive) | 21.8% (inactive)
N#Cc1nc(-c2ccc(Cl)cc2)oc1NCCc1ccccn1 | 238 | 18.4% (inactive) | -7.2% (inactive) | 107% | -40.5% (inactive) | 97.9% | -0.59 (inactive) | -2.8e-06 (inactive) | 0.00656 (inactive) | 24.4% (inactive) | -35% (inactive)
CC(C)(C)OC(=O)NC(CCNC=C1C(=O)OC(C)(C)OC1=O)C(=O)O (centres undefined) | 255 | 7.2% (inactive) | 12.3% (inactive) | 106% | -87% (inactive) | 103% | -0.299 (inactive) | -5.2e-05 (inactive) | 0.00613 (inactive) | 5.28% (inactive) | 0.81% (inactive)
O=S(=O)(Cc1ccc(Cl)cc1)Nc1ccc2c(c1)OCO2 | 291 | -12.5% (inactive) | 10.4% (inactive) | 99.4% | -35.3% (inactive) | 123% | -0.454 (inactive) | -5.8e-05 (inactive) | 0.00401 (inactive) | 7.86% (inactive) | 9.38% (inactive)
Cc1c(C(=O)NCc2cccnc2)sc2ncn(CC(=O)N3CCCCC3C)c(=O)c12 (centres undefined) | 477 | -7% (inactive) | -3.4% (inactive) | 89.7% | -51.3% (inactive) | 70.3% | -0.555 (inactive) | -1.4e-05 (inactive) | 0.00535 (inactive) | 18.5% (inactive) | 23.8% (inactive)
O=C(Cn1c(=O)n(Cc2ccc3c(c2)OCO3)c(=O)c2ccccc21)N1CCCc2ccccc21 | 680 | -6.8% (inactive) | -11.1% (inactive) | 87.9% | -22.2% (inactive) | 109% | -0.595 (inactive) | -6.4e-06 (inactive) | 0.00433 (inactive) | 21.3% (inactive) | 26.4% (inactive)
CCc1ccccc1NC(=O)CSc1nc2n[nH]c(C)c2c(=N)n1-c1ccc(OC)cc1 | 453 | 17.4% (inactive) | -1.3% (inactive) | 104% | 41.3% (inactive) | 103% | -0.47 (inactive) | -4.8e-05 (inactive) | 0.00766 (inactive) | 15.1% (inactive) | 20.3% (inactive)
CCOC(=O)C1CCCN(C(=O)c2cccs2)C1 (centres undefined) | 330 | 3.3% (inactive) | 13.3% (inactive) | 110% | 22% (inactive) | 104% | -0.456 (inactive) | -5e-05 (inactive) | 0.0055 (inactive) | 12.8% (inactive) | 3.43% (inactive)
CC1(C)CC(=O)C=C(Nc2ccc(F)cc2)C1 | 454 | 10.9% (inactive) | 3.9% (inactive) | 99.5% | -20% (inactive) | 109% | -0.607 (inactive) | 3.1e-05 (inactive) | 0.00469 (inactive) | -2.98% (inactive) | 13.6% (inactive)
N#Cc1ccc(CSc2nnc(-c3cnccn3)o2)cc1 | 489 | -15% (inactive) | -20.4% (inactive) | 106% | -60.9% (inactive) | 105% | -0.555 (inactive) | -5.1e-06 (inactive) | 0.00528 (inactive) | 2.28% (inactive) | 5.14% (inactive)
Cc1cc(/N=C/N(C)C)on1 | 522 | 1.5% (inactive) | 3.5% (inactive) | 104% | -19.3% (inactive) | 104% | -0.586 (inactive) | -4.7e-05 (inactive) | 0.00679 (inactive) | 19% (inactive) | 16% (inactive)
CCCn1c2c(c(O)c(C(=O)Nc3ccc(C)cn3)c1=O)CCCC2 | 483 | 9.8% (inactive) | -6.3% (inactive) | 96.3% | -7.5% (inactive) | 91.3% | -0.546 (inactive) | -6e-05 (inactive) | 0.00777 (inactive) | 6.86% (inactive) | 10.7% (inactive)
CCN(C(=O)c1c(-c2ccccc2)noc1C)c1ccccc1 | 600 | 1% (inactive) | 1.1% (inactive) | 106% | -39.7% (inactive) | 95.6% | -0.534 (inactive) | -1.1e-05 (inactive) | 0.00432 (inactive) | 22.5% (inactive) | 22.7% (inactive)
